pEC50: −log10 of the molar value. Like-named read-outs stand apart in the source and are kept apart here. Blank lines part the entries; values can stand above or below the compound they belong to.
Tests used:
[1] = tested on: cynomolgus monkeys; format: in vivo, cynomolgus monkeys (Macaca fascicularis); conditions: conscious monkeys, oral, doses up to 30 mg·kg^−1
[2] = target: human S1P1 receptor (Homo sapiens, UniProt P21453); assay: Ca2+ mobilization assay, human S1P1 receptor-expressing cells; format: cell-based
[3] = tested on: healthy subjects; assay: Phase I multiple ascending dose trial: heart rate and ECG; format: in vivo, human
Method in brief: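 Healthy men received oral test compound at 0.125–0.75 mg or placebo for 21 days, fed. Heart rate came from 24 h 12-lead Holter ECG against a day −1 baseline, with telemetry on day 1. Mean hourly rate was fitted by a linear mixed model with a pre-dose covariate. The 1–12 h nadir was compared by ANCOVA (day −1 covariate), giving LS mean differences versus placebo with 95% CI.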

[4] = tested on: healthy subjects; assay: Phase I multiple ascending dose trial: adverse events; format: in vivo, human
Method in brief: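 Randomized, double-blind, placebo-controlled, parallel multiple-ascending-dose study in healthy men aged 18–45. Oral test compound was given at 0.125, 0.25, 0.5 or 0.75 mg (10 subjects per dose) or placebo (n = 10) over 21 days in the fed state. Follow-up visits were on days 28, 35, 42, 56 and 70. Adverse events were recorded throughout the study.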

[5] = tested on: healthy subjects; assay: Phase I multiple ascending dose trial: peripheral lymphocyte counts; format: in vivo, human; conditions: 0.75 mg, day 21
Method in brief: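 Healthy men received oral test compound (0.125–0.75 mg) or placebo for 21 days in the fed state. Absolute lymphocyte counts were taken at screening and on days −2, 1–12, 14, 16, 18, 20–25, 28, 35, 42, 56 and 70.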

[6] = Phase I multiple ascending dose trial: pharmacokinetic assessment; format: in vivo, human
Method in brief: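 Healthy men received oral test compound (0.125–0.75 mg, 10 per dose) for 21 days, fed. Blood was sampled on days 1–12, 14, 16, 18, 20–25, 28, 35, 42, 56 and 70. Parent and phosphate metabolite were measured in plasma and urine by validated LC/MS/MS, with LLOQ 0.05 ng·mL−1.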

[7] = tested on: humans; conditions: cited from earlier work; for decrease in the lymphocyte count: psoriasis patients, ref Vaclavkova et al., 2014
[8] = tested on: humans; conditions: clinical dose 0.5 mg, ref Schmouder et al., 2012; cited from earlier work
[9] = tested on: cardiac Na+ and Ca2+ channels in HCMs; assay: Cardiac Na+ and Ca2+ channels in HCMs; format: cell-based, human; conditions: data not shown
[10] = Tissue distribution in rats; format: in vivo, SD rats; conditions: rat, single oral 1 mg·kg^−1 of amiselimod or fingolimod
Method in brief: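 SD rats fasted 15 h received a single oral 1 mg·kg−1 test compound without anaesthesia. Rats killed at 24 or 48 h were fed at 8 h. Plasma and heart homogenates underwent solid-phase extraction. Parent and phosphate metabolite were measured by LC–MS/MS. Parameters were derived by non-compartmental analysis. Dosing/sampling and analysis were done by separate researchers unaware of treatment.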

[11] = target: T1, human S1P4 receptor (Homo sapiens, UniProt O95977); assay: Ca2+ mobilization assay, human S1P4 receptor-expressing cells; format: cell-based
T1 sequence (O95977 1-384): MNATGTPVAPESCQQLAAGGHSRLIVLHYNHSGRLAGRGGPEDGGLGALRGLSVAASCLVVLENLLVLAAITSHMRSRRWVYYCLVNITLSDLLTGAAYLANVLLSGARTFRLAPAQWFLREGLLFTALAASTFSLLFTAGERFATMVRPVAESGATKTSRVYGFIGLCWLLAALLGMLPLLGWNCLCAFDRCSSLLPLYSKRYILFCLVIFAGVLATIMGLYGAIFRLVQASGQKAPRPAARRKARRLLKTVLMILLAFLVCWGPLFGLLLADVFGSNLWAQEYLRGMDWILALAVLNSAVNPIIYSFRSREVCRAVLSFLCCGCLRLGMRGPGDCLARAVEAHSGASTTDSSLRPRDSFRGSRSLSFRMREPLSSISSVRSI

[12] = tested on: GIRK channels in human atrial myocytes; assay: Human GIRK channel assay in human atrial myocytes; format: cell-based; conditions: 20 μmol·L^−1 carbachol
Method in brief: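 Atrial myocytes were isolated from a human atrial specimen taken during cardiac surgery. GIRK current was recorded by whole-cell patch clamp at 37 ± 1°C and elicited by rapid superfusion with 20 μmol·L−1 carbachol. Current was read on a pulse to −100 mV from a −90 mV holding potential. Values were normalized to the carbachol-evoked increase. Four myocytes per condition were analysed by a blinded researcher.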

[13] = target: human S1P3 receptor (Homo sapiens, UniProt Q99500); assay: Ca2+ mobilization assay, human S1P3 receptor-expressing cells; format: cell-based
[14] = humans, ref Gergely et al., 2012, Brooks et al., 2013, Brossard et al.; cited from earlier work
[15] = healthy subjects receiving amiselimod, all doses

Sequence of human S1P1 receptor (P21453 whole entry): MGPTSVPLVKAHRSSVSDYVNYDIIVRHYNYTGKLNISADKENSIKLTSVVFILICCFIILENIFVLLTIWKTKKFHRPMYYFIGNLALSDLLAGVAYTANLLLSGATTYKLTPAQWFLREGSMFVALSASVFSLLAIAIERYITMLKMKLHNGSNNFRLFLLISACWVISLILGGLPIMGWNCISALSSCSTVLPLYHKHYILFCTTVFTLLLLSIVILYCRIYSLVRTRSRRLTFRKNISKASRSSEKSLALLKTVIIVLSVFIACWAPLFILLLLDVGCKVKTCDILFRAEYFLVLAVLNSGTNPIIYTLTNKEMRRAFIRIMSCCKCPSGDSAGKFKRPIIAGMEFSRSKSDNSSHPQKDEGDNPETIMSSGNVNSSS
Sequence of human S1P3 receptor (Q99500 whole entry): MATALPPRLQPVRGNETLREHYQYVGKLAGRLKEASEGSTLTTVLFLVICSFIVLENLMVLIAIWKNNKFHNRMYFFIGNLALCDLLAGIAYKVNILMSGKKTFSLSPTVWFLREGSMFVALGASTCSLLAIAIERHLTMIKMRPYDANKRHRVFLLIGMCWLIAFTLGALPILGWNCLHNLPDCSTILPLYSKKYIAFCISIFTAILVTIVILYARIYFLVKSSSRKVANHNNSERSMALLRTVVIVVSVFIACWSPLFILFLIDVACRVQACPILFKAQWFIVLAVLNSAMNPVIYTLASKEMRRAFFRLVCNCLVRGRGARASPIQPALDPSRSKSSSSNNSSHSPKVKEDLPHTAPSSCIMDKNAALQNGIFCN

pEC50 [2]: < 6.00 | agonist activity at S1P1 receptors ([2]; up to 1000 nmol·L^−1): no agonist activity | accumulation ratios (range) ([6]; healthy subjects, after 21 day dosing): 16–29 | administered dose excreted in the urine ([6]; healthy subjects, day 21): Less than 0.2% | mean t1/2 ([6]; healthy subjects, plasma, across 0.125–0.75 mg doses): 380 to 420 h | period of accumulation to steady state ([6]; humans, inferred from long t1/2): approximately 10 weeks
SMILES: CCCCCCCOc1ccc(CCC(N)(CO)CO)cc1C(F)(F)F.Cl [Amiselimod, 2‐amino‐2‐{2‐[4‐(heptyloxy)‐3‐(trifluoromethyl)phenyl]ethyl}propan‐1,3‐diol hydrochloride]
effect on blood pressure [1]: did not affect | effects on heart rate or ECG parameters (PR interval, QRS duration, QT interval, QTc) [1]: no effects | nadir (1–12 h) mean hourly heart rate, LS mean ([3]; 0.5 mg, day 1): 62.213 bpm | nadir (1–12 h) mean hourly heart rate, LS mean ([3]; 0.75 mg, day 1): 61.952 bpm | ECG Holter transient AV conduction abnormalities, subjects ([3]; 0.125–0.75 mg): five subjects | PR interval, QRS width, QT interval, QTcB interval, QTcF interval and RR interval ([3]; 0.125–0.75 mg): not affected | decrease in heart rate versus placebo ([3]; up to the 0.75 mg dose, day 1): no significant decrease | mild AEs, subjects ([4]; 0.125 mg): 8 subjects | moderate AEs, subjects ([4]; 0.125 mg): 1 subjects | mild AEs, subjects ([4]; 0.25 mg): 4 subjects | mild AEs, subjects ([4]; 0.5 mg): 9 subjects | moderate AEs, subjects ([4]; 0.5 mg): 1 subjects | mild AEs, subjects ([4]; 0.75 mg): 7 subjects | moderate AEs, subjects ([4]; 0.75 mg): 1 subjects | number of subjects reporting AEs [4, 15]: 28 subjects | total number of AEs reported [4, 15]: 74 AEs | severe AEs or serious AEs ([4]; healthy subjects, during the study): no severe AEs or serious AEs | decrease in trough lymphocyte counts [5]: 60%

SMILES: CCCCCCCCc1ccc(CCC(N)(CO)CO)cc1 [Fingolimod, fingolimod]
lymphocyte counts decreased below the baseline ([7]; 0.5 mg, RRMS patients, ref Kappos et al., 2010): 73% | decrease in heart rate [8]: 6.2 bpm | effect on cardiac Na+ and Ca2+ channels [9]: did not affect

heart AUC0–last [10]: 17 182 ng·h·g^−1 | heart Cmax [10]: 479 ng/g | plasma AUC0–last [10]: 556 ng·h/mL | pEC50 ([11]; read-out: EC50 values (95% CI), S1P4, agonist activity, intracellular Ca2+ mobilization, geometric mean): 7.18
SMILES: CCCCCCCCc1ccc(CC[C@](N)(CO)COP(=O)(O)O)cc1 [Fingolimod‐P, Fingolimod phosphate]
effect on cardiac Na+ and Ca2+ channels [9]: did not affect

pEC50 [2]: 9.74 | pEC50 [11]: 7.08 | pEC50 [13]: 9.80
SMILES: CCCCCCCCCCCCC/C=C/[C@@H](O)[C@@H](N)COP(=O)(O)O [S1P, sphingosine 1‐phosphate]
GIRK current reached, of the maximal current increase evoked by carbachol [12]: more than 90%

SMILES: CC(C)Oc1ccc(-c2nc(-c3cccc4c3CC[C@@H]4NCCO)no2)cc1C#N [ozanimod]
lymphocyte count decrease from baseline ([7]; 1 mg, healthy volunteers, ref Olson et al., 2013, Sandborn et al., 2015): 65% | t1/2 [14]: 17.1 h

SMILES: CCC/N=C1\S/C(=C\c2ccc(OC[C@H](O)CO)c(Cl)c2)C(=O)N1c1ccccc1C [ponesimod]
decrease in the lymphocyte count ([7]; 20 mg, Phase II): 56% | decrease in the lymphocyte count ([7]; 40 mg, Phase II): 65% | t1/2 [14]: 21.7 to 33.4 h

SMILES: CCc1cc(/C(C)=N/OCc2ccc(C3CCCCC3)c(C(F)(F)F)c2)ccc1CN1CC(C(=O)O)C1 [siponimod]
lymphocyte count decrease ([7]; 2 mg, RRMS patients, Phase II, ref Selmaj et al., 2013): 70% | t1/2 [14]: 21.9 to 36.3 h
